In experiment [1] the test system is HeLa. In words: Antiproliferative activity against human HeLa cells at 0.1 uM after 24 hrs. The format is functional, cell-based. In a few lines:
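HeLa cells grown in DMEM with FBS were seeded in 96-well plates and exposed for 12, 24 or 48 h to compound dissolved in DMSO (final DMSO under 0.1%). WST-8 (Cell Counting Kit-8) was added, and OD at 450 nm was read after 30 min. Survival was expressed as % of untreated control, in triplicate, with two further independent experiments.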

Experiment [2] can be described thus: Inhibition of tubulin polymerization by turbidity assay. The procedure, abridged:
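Turbidity assay: tubulin in reaction buffer with GTP at 37 °C, test agent at 0.25 and 0.50 µM, taxol 0.1 µM as positive control. A340 read every 30 s for 60 min with gentle plate agitation.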

For experiment [3], the system named is HeLa. As to the kind of experiment: Antiproliferative activity against human HeLa cells at 0.25 uM after 24 hrs. The format is functional, cell-based. In a few lines: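 HeLa cells in 96-well culture, treated for 12, 24 and 48 h, done in triplicate; after treatment, incubated 24 h more at 37 °C, 5% CO2. WST-8 (Cell Counting Kit-8) added, OD read at 450 nm after 30 min. Survival expressed relative to untreated cells; two further independent experiments.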

The subject of experiment [4] is HeLa. As to the kind of experiment: Cell cycle arrest in human HeLa cells assessed as accumulation at G1 phase at 0.5 uM after 24 hrs using propidium iodide staining by FACS analysis. The format is functional. The procedure, abridged:
(§1)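 HeLa cells grown in DMEM/FBS, 24 h to adhere, then given 0.5 µM from DMSO stock (DMSO <0.1% in medium). Harvested at 0, 12, 24 and 48 h, PBS-washed and fixed in 70% ethanol. Stained with 50 µg/ml propidium iodide plus 100 µg/ml RNase A at 37 °C in the dark for ≥3 h. Read by flow cytometry; sub-G1 fraction scored as apoptotic.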
(Flow cytometry measures light scatter and fluorescence of single cells or particles in a stream.)

Experiment [5] concerns HeLa. In words: Cell cycle arrest in human HeLa cells assessed as accumulation at G2 phase at 0.5 uM after 24 hrs using propidium iodide staining by FACS analysis. The format is functional. In a few lines: as §1
In experiment [6] the test system is HeLa. As to the kind of experiment: Cell cycle arrest in human HeLa cells assessed as accumulation at G2 phase at 0.5 uM after 12 hrs using propidium iodide staining by FACS analysis. The format is functional. In a few lines:
as §1

Experiment [7] concerns HeLa. In words: Cell cycle arrest in human HeLa cells assessed as accumulation at S phase at 0.5 uM after 48 hrs using propidium iodide staining by FACS analysis. The class given is functional. The procedure, abridged:
as §1

Experiment [8] has as its system HeLa. As to the kind of experiment: Induction of apoptosis in human HeLa cells assessed as caspase 7 cleavage at 0.5 uM. The format is functional, cell-based. To be noted: TDE = time-dependent effect. In a few lines: (§2)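 HeLa cells treated with 0.5 µM for 0–48 h (sampled at 0, 3, 6, 12, 24, 48 h). Whole-cell lysates made in 20 mM HEPES pH 7.2, 1% Triton X-100, 10% glycerol, 150 mM NaCl, leupeptin, 1 mM PMSF. Lysates run on SDS–PAGE, immunoblotted with the indicated antibodies, GAPDH as loading control.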

For experiment [9], the system named is HeLa. In words: Cell cycle arrest in human HeLa cells assessed as accumulation at sub G1 phase at 0.5 uM after 24 hrs using propidium iodide staining by FACS analysis. The format is functional. The procedure, abridged:
as §1

The subject of experiment [10] is HeLa. As to the kind of experiment: Cell cycle arrest in human HeLa cells assessed as accumulation at S phase at 0.5 uM after 12 hrs using propidium iodide staining by FACS analysis. The class given is functional. The procedure, abridged: as §1
Experiment [11] concerns HeLa. In words: Cell cycle arrest in human HeLa cells assessed as accumulation at G2 phase at 0.5 uM after 48 hrs using propidium iodide staining by FACS analysis. The class given is functional. In a few lines: as §1
The test system of experiment [12] is HeLa. As to the kind of experiment: Induction of apoptosis in human HeLa cells assessed as caspase 3 cleavage at 0.5 uM. To be noted: TDE = time-dependent effect. The format is functional, cell-based. The procedure, abridged: as §2
Experiment [13] deals with HeLa. In words: Induction of apoptosis in human HeLa cells assessed as breakdown of nuclei by immunostaining method. The format is functional, cell-based. In a few lines:
(§3)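 HeLa cells exposed to 0.5 µM for 48 h. Microtubules stained with anti-α-tubulin and an Alexa Fluor 488 secondary antibody, DNA with TO-PRO-3 iodide. Fragmented nuclei scored by confocal microscopy.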

The subject of experiment [14] is HeLa. In words: Cell cycle arrest in human HeLa cells assessed as accumulation at G1 phase at 0.5 uM after 48 hrs using propidium iodide staining by FACS analysis. The format is functional. In a few lines: as §1
Experiment [15] deals with HeLa. In words: Induction of apoptosis in human HeLa cells assessed as PARP cleavage after 24 to 48 hrs by Western blot analysis. The class given is functional, cell-based. The procedure, abridged:
as §2
Background: Immunoblotting shows a protein as a band on a membrane.

The subject of experiment [16] is HeLa. As to the kind of experiment: Cell cycle arrest in human HeLa cells assessed as accumulation at sub G1 phase at 0.5 uM after 48 hrs using propidium iodide staining by FACS analysis. The class given is functional. In a few lines:
as §1

The test system of experiment [17] is HeLa. In words: Induction of apoptosis in human HeLa cells assessed as fragmentation of chromosomal DNA by immunostaining method. The class given is functional, cell-based. The procedure, abridged:
as §3

Experiment [18] relates to HeLa. In words: Cell cycle arrest in human HeLa cells assessed as accumulation at G1 phase at 0.5 uM after 12 hrs using propidium iodide staining by FACS analysis. The class given is functional. The procedure, abridged:
as §1

Experiment [19] deals with HeLa. As to the kind of experiment: Cell cycle arrest in human HeLa cells assessed as accumulation at sub G1 phase at 0.5 uM after 12 hrs using propidium iodide staining by FACS analysis. The format is functional. The procedure, abridged: as §1
Experiment [20] relates to HeLa. As to the kind of experiment: Cell cycle arrest at G2/M phase in human HeLa cells assessed as decrease in cyclin A expression at 0.5 uM after 48 hrs by Western blot analysis. The class given is functional, cell-based. In a few lines:
as §2

Experiment [21] deals with HeLa. As to the kind of experiment: Inhibition of microtubule assembly in human HeLa cells assessed as loss of stabilization of microtubule bundles by immunofluorescence staining. The class given is cell-based. In a few lines:
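HeLa cells given 0.25 µM for 24 h alongside DMSO vehicle and 0.1 µM taxol controls. Indirect immunofluorescence with anti-α-tubulin and an Alexa Fluor 488 secondary antibody; microtubule network imaged by spectral confocal microscopy.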

Experiment [22] concerns HeLa. In words: Cell cycle arrest at G2/M phase in human HeLa cells assessed as increase in cyclin B1 expression at 0.5 uM after 3 to 24 hrs by Western blot analysis. The format is functional, cell-based. In a few lines:
as §2

For experiment [23], the system named is HeLa. As to the kind of experiment: Cell cycle arrest in human HeLa cells assessed as accumulation at S phase at 0.5 uM after 24 hrs using propidium iodide staining by FACS analysis. The class given is functional. In a few lines:
as §1

Active and inactive are the calls of the source. The rule behind the calls is not given here.

With `CC(=O)O[C@H]1C(=O)[C@@]2(C)[C@H]([C@H](OC(=O)c3ccccc3)[C@]3(O)C[C@H](OC(=O)[C@H](O)[C@@H](NC(=O)c4ccccc4)c4ccccc4)C(C)=C1C3(C)C)[C@]1(OC(C)=O)CO[C@@H]1C[C@@H]2O`, the result in the experiment on HeLa [1] was Active. Moreover, the result in [2] was inactive.
Take `COc1cc([C@@H]2c3cc4c(cc3C[C@H]3COC(=O)[C@@H]32)OCO4)cc(OC)c1OC` [DESOXYPODOPHYLLOTOXIN]: the outcome with HeLa [3], with HeLa [13], in the experiment with HeLa [15], in the experiment on HeLa [17], with HeLa [20] and in the experiment on HeLa [22] was Active. In addition, the Activity in the experiment with HeLa [4] was 3.5%; in the experiment on HeLa [5] it was 87.8%; in the experiment with HeLa [6] it was 58.9%; with HeLa [7], 11%; in the experiment on HeLa [8], “tde”; in the experiment with HeLa [9], 4.5%. The Activity with HeLa [10] was 28.9%; with HeLa [11], 82.1%; in the experiment with HeLa [12], “tde”; in [2], “Dose-dependent effect”; in the experiment on HeLa [14], 6.8%; in the experiment with HeLa [16], 29.7%. Further, the Activity in the experiment on HeLa [18] worked out at 12%; in the experiment on HeLa [19], 0.2%; in the experiment with HeLa [23], 8.6%. The outcome with HeLa [21] was inactive.

The values above are taken from ChEMBL document CHEMBL1153629, “Antitumor activity of deoxypodophyllotoxin isolated from Anthriscus sylvestris: Induction of G2/M cell cycle arrest and caspase-dependent apoptosis” (2009).
